# Experimental data published in paper PMC11847724 (Neoplasia (New York, N.Y.), 2025).
# Where two headings read alike, the source gives them in different places.
# How the values were obtained:
# [1] = test system: advanced or metastatic solid tumors; test: Tumor response by RECIST v1.1; format: in vivo, human; conditions: RECIST v1.1, all doses
# Method in brief: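 Participants received daily oral test compound at 25 to 700 mg/day in 28-day cycles. Best observed response was listed per participant without statistical analysis.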
# [2] = test system: participants with advanced or metastatic solid tumors; format: in vivo, human
# Method in brief: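 Open-label, first-in-human 3 + 3 escalation in adults with recurrent, locally advanced or metastatic solid tumors lacking standard therapy. Test compound was given orally once daily from 25 up to 700 mg/day (modified Fibonacci steps) in 28-day cycles for 6 to 8 cycles, with no intrapatient escalation. The safety population was everyone dosed at least once. AEs were coded by MedDRA and graded by NCI CTCAE v4.03. DLT was assessed in cycle 1, and MTD was the highest dose with DLT in under one-third of a cohort.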
structure (smiles),measurement,setting,value
CNC(=O)c1ccccc1Nc1nc(Nc2ccc3c(c2OC)CCC[C@H](N2CCN(CCO)CC2)C3)ncc1Cl [ESK-440],best overall response: stable disease,[1],7 participants
same,complete or partial response,[1],No participant
same,AE: Cough,[2]; 25 mg/day (n = 3),1 (33) Number (%) of participants
same,AE: Decreased appetite,[2]; 25 mg/day (n = 3),0 Number (%) of participants
same,AE: Diarrhea,[2]; 25 mg/day (n = 3),1 (33) Number (%) of participants
same,AE: Edema peripheral,[2]; 25 mg/day (n = 3),0 Number (%) of participants
same,AE: Fatigue,[2]; 25 mg/day (n = 3),0 Number (%) of participants
same,AE: Nausea,[2]; 25 mg/day (n = 3),1 (33) Number (%) of participants
same,AE: Pyrexia,[2]; 25 mg/day (n = 3),0 Number (%) of participants
same,AE: Vomiting,[2]; 25 mg/day (n = 3),0 Number (%) of participants
same,Any AE,[2]; 25 mg/day (n = 3),3 (100) Number (%) of participants
same,Deaths,[2]; 25 mg/day (n = 3),1 (33) Number (%) of participants
same,Grade 3-5 AE,[2]; 25 mg/day (n = 3),3 (100) Number (%) of participants
same,Other serious AEs,[2]; 25 mg/day (n = 3),2 (67) Number (%) of participants
same,Treatment-related AE,[2]; 25 mg/day (n = 3),1 (33) Number (%) of participants
same,Withdrawn from treatment due to AE,[2]; 25 mg/day (n = 3),1 (33) Number (%) of participants
same,AE: Cough,[2]; 50 mg/day (n = 3),0 Number (%) of participants
same,AE: Decreased appetite,[2]; 50 mg/day (n = 3),0 Number (%) of participants
same,AE: Diarrhea,[2]; 50 mg/day (n = 3),0 Number (%) of participants
same,AE: Edema peripheral,[2]; 50 mg/day (n = 3),0 Number (%) of participants
same,AE: Fatigue,[2]; 50 mg/day (n = 3),1 (33) Number (%) of participants
same,AE: Nausea,[2]; 50 mg/day (n = 3),1 (33) Number (%) of participants
same,AE: Pyrexia,[2]; 50 mg/day (n = 3),1 (33) Number (%) of participants
same,AE: Vomiting,[2]; 50 mg/day (n = 3),0 Number (%) of participants
same,Any AE,[2]; 50 mg/day (n = 3),2 (67) Number (%) of participants
same,Deaths,[2]; 50 mg/day (n = 3),0 Number (%) of participants
same,Grade 3-5 AE,[2]; 50 mg/day (n = 3),1 (33) Number (%) of participants
same,Other serious AEs,[2]; 50 mg/day (n = 3),1 (33) Number (%) of participants
same,Treatment-related AE,[2]; 50 mg/day (n = 3),1 (33) Number (%) of participants
same,Withdrawn from treatment due to AE,[2]; 50 mg/day (n = 3),0 Number (%) of participants
same,AE: Cough,[2]; 100 mg/day (n = 4),0 Number (%) of participants
same,AE: Decreased appetite,[2]; 100 mg/day (n = 4),0 Number (%) of participants
same,AE: Diarrhea,[2]; 100 mg/day (n = 4),0 Number (%) of participants
same,AE: Edema peripheral,[2]; 100 mg/day (n = 4),1 (25) Number (%) of participants
same,AE: Fatigue,[2]; 100 mg/day (n = 4),3 (75) Number (%) of participants
same,AE: Nausea,[2]; 100 mg/day (n = 4),0 Number (%) of participants
same,AE: Pyrexia,[2]; 100 mg/day (n = 4),1 (25) Number (%) of participants
same,AE: Vomiting,[2]; 100 mg/day (n = 4),0 Number (%) of participants
same,Any AE,[2]; 100 mg/day (n = 4),4 (100) Number (%) of participants
same,Deaths,[2]; 100 mg/day (n = 4),1 (25) Number (%) of participants
same,Grade 3-5 AE,[2]; 100 mg/day (n = 4),2 (50) Number (%) of participants
same,Other serious AEs,[2]; 100 mg/day (n = 4),2 (50) Number (%) of participants
same,Treatment-related AE,[2]; 100 mg/day (n = 4),2 (50) Number (%) of participants
same,Withdrawn from treatment due to AE,[2]; 100 mg/day (n = 4),1 (25) Number (%) of participants
same,AE: Cough,[2]; 150 mg/day (n = 3),1 (33) Number (%) of participants
same,AE: Decreased appetite,[2]; 150 mg/day (n = 3),1 (33) Number (%) of participants
same,AE: Diarrhea,[2]; 150 mg/day (n = 3),1 (33) Number (%) of participants
same,AE: Edema peripheral,[2]; 150 mg/day (n = 3),1 (33) Number (%) of participants
same,AE: Fatigue,[2]; 150 mg/day (n = 3),2 (67) Number (%) of participants
same,AE: Nausea,[2]; 150 mg/day (n = 3),0 Number (%) of participants
same,AE: Pyrexia,[2]; 150 mg/day (n = 3),1 (33) Number (%) of participants
same,AE: Vomiting,[2]; 150 mg/day (n = 3),0 Number (%) of participants
same,Any AE,[2]; 150 mg/day (n = 3),3 (100) Number (%) of participants
same,Deaths,[2]; 150 mg/day (n = 3),0 Number (%) of participants
same,Grade 3-5 AE,[2]; 150 mg/day (n = 3),1 (33) Number (%) of participants
same,Other serious AEs,[2]; 150 mg/day (n = 3),1 (33) Number (%) of participants
same,Treatment-related AE,[2]; 150 mg/day (n = 3),3 (100) Number (%) of participants
same,Withdrawn from treatment due to AE,[2]; 150 mg/day (n = 3),0 Number (%) of participants
same,AE: Cough,[2]; 250 mg/day (n = 4),1 (25) Number (%) of participants
same,AE: Decreased appetite,[2]; 250 mg/day (n = 4),2 (50) Number (%) of participants
same,AE: Diarrhea,[2]; 250 mg/day (n = 4),2 (50) Number (%) of participants
same,AE: Edema peripheral,[2]; 250 mg/day (n = 4),2 (50) Number (%) of participants
same,AE: Fatigue,[2]; 250 mg/day (n = 4),3 (75) Number (%) of participants
same,AE: Nausea,[2]; 250 mg/day (n = 4),3 (75) Number (%) of participants
same,AE: Pyrexia,[2]; 250 mg/day (n = 4),0 Number (%) of participants
same,AE: Vomiting,[2]; 250 mg/day (n = 4),3 (75) Number (%) of participants
same,Any AE,[2]; 250 mg/day (n = 4),4 (100) Number (%) of participants
same,Deaths,[2]; 250 mg/day (n = 4),1 (25) Number (%) of participants
same,Grade 3-5 AE,[2]; 250 mg/day (n = 4),1 (25) Number (%) of participants
same,Other serious AEs,[2]; 250 mg/day (n = 4),1 (25) Number (%) of participants
same,Treatment-related AE,[2]; 250 mg/day (n = 4),4 (100) Number (%) of participants
same,Withdrawn from treatment due to AE,[2]; 250 mg/day (n = 4),0 Number (%) of participants
same,AE: Cough,[2]; 350 mg/day (n = 4),1 (25) Number (%) of participants
same,AE: Decreased appetite,[2]; 350 mg/day (n = 4),2 (50) Number (%) of participants
same,AE: Diarrhea,[2]; 350 mg/day (n = 4),1 (25) Number (%) of participants
same,AE: Edema peripheral,[2]; 350 mg/day (n = 4),0 Number (%) of participants
same,AE: Fatigue,[2]; 350 mg/day (n = 4),2 (50) Number (%) of participants
